# Assay results from different studies.
# Protocols differ between the studies behind these lines.
# Target: Dual specificity protein kinase CLK4 (CLK4, Homo sapiens, UniProt Q9HAZ1)
SMILES,observed,technique,tested at,remaining binding
O=C(N1CCS(=O)(=O)CC1)N1C[C@H](c2ccc(OC(F)(F)F)cc2)C[C@H](c2nc(C3CC3)no2)C1,cell-free assay,competition with immobilised ligand,1 µM,100%
CC1CCCN1c1nccc(-c2cnn3ncccc23)n1 (stereo not shown),binding,,1 µM,55%
CNCc1ccccc1-c1csc([C@@H](C)Nc2nc(C)nc3cc(OC)c(OC)cc23)c1,cell-free assay,competition with immobilised ligand,1 µM,100%
O=C(Nc1c[nH]nc1C(=O)NC1CCNCC1)c1cc(F)cc(F)c1,binding,competition with immobilised ligand,1 µM,75%
COc1cnc(Nc2cccc(S(N)(=O)=O)c2)nc1N1CCN(c2ccccc2)CC1,binding,competition with immobilised ligand,1 µM,100%
c1cnn2ncc(-c3ccnc(N4CCC45COC5)n3)c2c1,binding,,1 µM,6.2%
Cc1cnc(Nc2ccc(C(=O)N3CCC(N4CCCC4)CC3)cc2)nc1-c1cc2ccccc2s1,binding,competition with immobilised ligand,1 µM,11%
CO[C@@H](C)c1c(Nc2ccc([C@H](N(C)C(=O)C3CCS(=O)(=O)CC3)C(F)(F)F)cc2)cnc2cc(Cl)nn12,cell-free assay,competition with immobilised ligand,1 µM,94%
O=C(NCCCN1CCOCC1)c1ccc(Nc2ncc(Cl)c(-c3ccc(Cl)s3)n2)cc1,binding,competition with immobilised ligand,1 µM,1.6%
N[C@H]1CCN(c2nccc(-c3cnn4ncccc34)n2)C1,binding,,1 µM,22%
CNC(=O)[C@@H]1CC[C@@H](n2c(-c3ccc4cnccc4c3)nc3ccc(C(=O)NCc4cccc(C(N)=O)c4)cc32)C1,binding,competition with immobilised ligand,1 µM,100%
CN(c1nccc(-c2cnn3ncccc23)n1)C1CC1,binding,,1 µM,70%
O=C1NC(c2ccccn2)Sc2ccccc21 (stereo not shown),cell-free assay,competition with immobilised ligand,1 µM,97%
FC(F)(F)Oc1cccc(-c2cnc3ccc(-c4ccncc4)nn23)c1,cell-free assay,competition with immobilised ligand,5 µM,7.8%
O=S(=O)(NC1CCC(c2cc(F)ccc2F)(S(=O)(=O)c2ccc(Cl)cc2)CC1)C(F)(F)F (stereo not shown),cell-free assay,competition with immobilised ligand,1 µM,84%
C[C@@H](c1ccc(-n2cnc3c(N)ncnc32)cc1)N1CCc2nn(C)c(Cc3ccccc3)c2C1=O,binding,competition with immobilised ligand,0.1 µM,100%
C=CC(=O)N1CCC(C(=O)NCC(=O)N2CCN(c3nc(-c4cnc(N)nc4C(F)F)nc(N4CCOCC4)n3)CC2)CC1,binding,competition with immobilised ligand,1 µM,100%
C[C@H]1CCN(c2nccc(-c3cnn4ncccc34)n2)C1,binding,,1 µM,9.9%
Cc1nc(N2CC[C@@H](O)C2)ncc1-c1cc(C(F)(F)F)cc2[nH]ncc12,binding,competition with immobilised ligand,1 µM,92%
F[C@@H]1CCN(c2nccc(-c3cnn4ncccc34)n2)C1,binding,,1 µM,60%
O=C(NCCCC1CCCCC1)c1ccc(CNC(=O)c2cnn(-c3ccccc3)c2C(F)(F)F)cc1,cell-free assay,competition with immobilised ligand,0.1 µM,100%
O=C(c1ccc(Nc2ncc(Cl)c(-c3ccc(Cl)s3)n2)cc1)N1CCC(N2CCCC2)CC1,binding,competition with immobilised ligand,1 µM,2.1%
